Results reported in ChEMBL document CHEMBL1134964, “Heterocyclic benzazole derivatives with antimycobacterial in vitro activity” (2002).
Converted amounts (≈) assume the structure as drawn.

What was measured:
Type in all cases: functional
HeLa = assay: The compound was tested for cytotoxicity against HeLa cells.; settings: Homo sapiens
Mycobacterium avium [1] = assay: In vitro inhibition of Mycobacterium Avium growth after 14 days culture.; settings: 336 h
Procedure, shortened: (§1)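 Micromethod broth MIC. Compounds tested at 500, 250, 125, 32, 16, 8, 4 and 2, plus one intermediate level between 125 and 32. Plates incubated at 37 C and read at 7, 14 and 21 days. MIC is the lowest concentration at which growth of the mycobacteria was inhibited. MIC could not be set where solubility in the test medium was limited.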

Mycobacterium avium [2] = assay: In vitro inhibition of Mycobacterium Avium (My 330/88) growth after 21 days culture.; settings: 504 h; procedure, shortened: as §1
Mycobacterium kansasii [3] = assay: In vitro inhibition of Mycobacterium Kansasi (My 6 509/96) growth after 14 days culture.; settings: 336 h
Mycobacterium kansasii [4] = assay: In vitro inhibition of Mycobacterium Kansasi (My 6 509/96) growth after 21 days culture.; settings: 504 h
[5] = system: Mycobacterium tuberculosis; assay: In vitro minimum inhibitory concentration the compound for anti-mycobacterial activity was determined against Mycobacterium tuberculosis (My 331/88) by micromethod after 21 days of incubation; settings: 504 h; procedure, shortened: as §1
Mycobacterium kansasii [6] = assay: In vitro minimum inhibitory concentration of the compound for anti-mycobacterial activity was determined against Mycobacterium kansasii (My 6 509/96) by micromethod after 7 days of incubation; settings: 168 h
Mycobacterium kansasii [7] = assay: In vitro inhibition of Mycobacterium Kansasi (My 235/80) growth after 14 days culture.; settings: 336 h
Mycobacterium kansasii [8] = assay: In vitro inhibition of Mycobacterium Kansasi (My 235/80) growth after 21 days culture.; settings: 504 h
Mycobacterium kansasii [9] = assay: In vitro inhibition of Mycobacterium Kansasi (My 235/80) growth after 7 days culture.; settings: 168 h
[10] = Ratio of cytotoxicity to minimum inhibitory concentration of Mycobacterium tuberculosis My 331/88 was evaluated
Mycobacterium kansasii [11] = assay: In vitro inhibition of Mycobacterium Kansasi (My 6 509/96) growth after 7 days culture.; settings: 168 h
[12] = system: Mycobacterium tuberculosis; assay: In vitro inhibition of Mycobacterium Tuberculosis (My 331/88) growth after 14 days culture.; settings: 336 h; procedure, shortened: as §1
[13] = system: Mycobacterium tuberculosis; assay: In vitro inhibition of Mycobacterium Tuberculosis (My 331/88) growth after 21 days culture.; settings: 504 h; procedure, shortened: as §1
Mycobacterium kansasii [14] = assay: In vitro minimum inhibitory concentration the compound for anti-mycobacterial activity was determined against Mycobacterium kansasii (My 235/80) by micromethod after 14 days of incubation; settings: 336 h
Mycobacterium kansasii [15] = assay: In vitro minimum inhibitory concentration the compound for anti-mycobacterial activity was determined against Mycobacterium kansasii (My 235/80) by micromethod after 21 days of incubation; settings: 504 h
Mycobacterium kansasii [16] = assay: In vitro minimum inhibitory concentration the compound for anti-mycobacterial activity was determined against Mycobacterium kansasii (My 6 509/96) by micromethod after 7 days of incubation; settings: 168 h
Mycobacterium avium [17] = assay: In vitro minimum inhibitory concentration the compound for anti-mycobacterial activity was determined against Mycobacterium avium (My 330/88) by micromethod after 14 days of incubation; settings: 336 h; procedure, shortened: as §1
Mycobacterium avium [18] = assay: In vitro minimum inhibitory concentration the compound for anti-mycobacterial activity was determined against Mycobacterium avium (My 330/88) by micromethod after 21 days of incubation; settings: 504 h; procedure, shortened: as §1
Mycobacterium kansasii [19] = assay: In vitro minimum inhibitory concentration the compound for anti-mycobacterial activity was determined against Mycobacterium kansasii (My 6 509/96) by micromethod after 14 days of incubation; settings: 336 h
Mycobacterium kansasii [20] = assay: In vitro minimum inhibitory concentration the compound for anti-mycobacterial activity was determined against Mycobacterium kansasii (My 6 509/96) by micromethod after 21 days of incubation; settings: 504 h

NC(=S)c1cccc(CSc2nc3ccccc3s2)c1
CC50 (HeLa): 36.7 µM | MIC (Mycobacterium avium [1]): 32 µM (≈ 10.1 µg/mL) | MIC (Mycobacterium avium [2]): 62 µM (≈ 19.6 µg/mL) | MIC (Mycobacterium kansasii [3]): 16 µM (≈ 5.06 µg/mL) | MIC (Mycobacterium kansasii [4]): 16 µM (≈ 5.06 µg/mL) | MIC [5]: 16 µM (≈ 5.06 µg/mL) | MIC (Mycobacterium kansasii [6]): 8 µM (≈ 2.53 µg/mL) | MIC (Mycobacterium kansasii [7]): 16 µM (≈ 5.06 µg/mL) | MIC (Mycobacterium kansasii [8]): 16 µM (≈ 5.06 µg/mL) | MIC (Mycobacterium kansasii [9]): 8 µM (≈ 2.53 µg/mL) | Safety index [10]: 4.6

O=[N+]([O-])c1ccc(CSc2nc3ccccc3s2)cc1
MIC (Mycobacterium avium [1]): 32 µM (≈ 9.68 µg/mL) | MIC (Mycobacterium avium [2]): > 62 µM | MIC (Mycobacterium kansasii [3]): > 32 µM | MIC (Mycobacterium kansasii [4]): > 125 µM | MIC (Mycobacterium kansasii [11]): 32 µM (≈ 9.68 µg/mL) | MIC [12]: > 32 µM | MIC [13]: > 125 µM | MIC (Mycobacterium kansasii [7]): > 62 µM | MIC (Mycobacterium kansasii [8]): > 250 µM | MIC (Mycobacterium kansasii [9]): 32 µM (≈ 9.68 µg/mL)

NC(=S)c1ccc(CSc2nc3ccccc3o2)cc1
CC50 (HeLa): 78.6 µM | MIC (Mycobacterium avium [1]): 32 µM (≈ 9.61 µg/mL) | MIC (Mycobacterium avium [2]): 32 µM (≈ 9.61 µg/mL) | MIC (Mycobacterium kansasii [3]): 16 µM (≈ 4.81 µg/mL) | MIC (Mycobacterium kansasii [4]): 16 µM (≈ 4.81 µg/mL) | MIC (Mycobacterium kansasii [11]): 8 µM (≈ 2.4 µg/mL) | MIC [12]: 8 µM (≈ 2.4 µg/mL) | MIC [13]: 16 µM (≈ 4.81 µg/mL) | MIC (Mycobacterium kansasii [7]): 16 µM (≈ 4.81 µg/mL) | MIC (Mycobacterium kansasii [8]): 16 µM (≈ 4.81 µg/mL) | MIC (Mycobacterium kansasii [9]): 8 µM (≈ 2.4 µg/mL) | Safety index [10]: 9.8

O=[N+]([O-])c1ccc(CSc2nc3ccccc3s2)c([N+](=O)[O-])c1
CC50 (HeLa): > 144 µM | MIC (Mycobacterium avium [1]): > 32 µM | MIC (Mycobacterium avium [2]): > 32 µM | MIC (Mycobacterium kansasii [3]): 8 µM (≈ 2.78 µg/mL) | MIC (Mycobacterium kansasii [4]): > 32 µM | MIC (Mycobacterium kansasii [11]): 8 µM (≈ 2.78 µg/mL) | MIC [12]: 2 µM (≈ 0.695 µg/mL) | MIC [13]: 4 µM (≈ 1.39 µg/mL) | MIC (Mycobacterium kansasii [7]): 8 µM (≈ 2.78 µg/mL) | MIC (Mycobacterium kansasii [8]): 16 µM (≈ 5.56 µg/mL) | MIC (Mycobacterium kansasii [9]): 8 µM (≈ 2.78 µg/mL) | Safety index [10]: >72

O=[N+]([O-])c1ccc(CSc2nc3ccccc3o2)c([N+](=O)[O-])c1
CC50 (HeLa): 136 µM | MIC (Mycobacterium avium [1]): > 16 µM | MIC (Mycobacterium avium [2]): > 32 µM | MIC (Mycobacterium kansasii [3]): 8 µM (≈ 2.65 µg/mL) | MIC (Mycobacterium kansasii [4]): 8 µM (≈ 2.65 µg/mL) | MIC [12]: 8 µM (≈ 2.65 µg/mL) | MIC [13]: 8 µM (≈ 2.65 µg/mL) | MIC (Mycobacterium kansasii [14]): 4 µM (≈ 1.33 µg/mL) | MIC (Mycobacterium kansasii [15]): 4 µM (≈ 1.33 µg/mL) | MIC (Mycobacterium kansasii [16]): 4 µM (≈ 1.33 µg/mL) | MIC (Mycobacterium kansasii [9]): 4 µM (≈ 1.33 µg/mL) | Safety index [10]: 17

O=[N+]([O-])c1ccccc1CSc1nc2ccccc2o1
MIC (Mycobacterium avium [1]): > 125 µM | MIC (Mycobacterium avium [2]): > 125 µM | MIC (Mycobacterium kansasii [3]): > 62 µM | MIC (Mycobacterium kansasii [4]): > 62 µM | MIC (Mycobacterium kansasii [11]): 62 µM (≈ 17.8 µg/mL) | MIC [12]: > 250 µM | MIC [13]: > 250 µM | MIC (Mycobacterium kansasii [7]): 125 µM (≈ 35.8 µg/mL) | MIC (Mycobacterium kansasii [8]): > 125 µM | MIC (Mycobacterium kansasii [9]): 125 µM (≈ 35.8 µg/mL)

c1ccc(CSc2nc3ccccc3o2)cc1
MIC (Mycobacterium avium [1]): 62 µM (≈ 15 µg/mL) | MIC (Mycobacterium avium [2]): 125 µM (≈ 30.2 µg/mL) | MIC (Mycobacterium kansasii [3]): 125 µM (≈ 30.2 µg/mL) | MIC (Mycobacterium kansasii [4]): 250 µM (≈ 60.3 µg/mL) | MIC (Mycobacterium kansasii [11]): 32 µM (≈ 7.72 µg/mL) | MIC [12]: 250 µM (≈ 60.3 µg/mL) | MIC [13]: 500 µM (≈ 121 µg/mL) | MIC (Mycobacterium kansasii [7]): 250 µM (≈ 60.3 µg/mL) | MIC (Mycobacterium kansasii [8]): 250 µM (≈ 60.3 µg/mL) | MIC (Mycobacterium kansasii [9]): 125 µM (≈ 30.2 µg/mL)

NC(=S)c1ccc(CSc2nc3ccccc3s2)cc1
CC50 (HeLa): > 158 µM | MIC (Mycobacterium avium [1]): 16 µM (≈ 5.06 µg/mL) | MIC (Mycobacterium avium [2]): 32 µM (≈ 10.1 µg/mL) | MIC (Mycobacterium kansasii [3]): 8 µM (≈ 2.53 µg/mL) | MIC (Mycobacterium kansasii [4]): 8 µM (≈ 2.53 µg/mL) | MIC (Mycobacterium kansasii [11]): 4 µM (≈ 1.27 µg/mL) | MIC [12]: 4 µM (≈ 1.27 µg/mL) | MIC [13]: 8 µM (≈ 2.53 µg/mL) | MIC (Mycobacterium kansasii [7]): 8 µM (≈ 2.53 µg/mL) | MIC (Mycobacterium kansasii [8]): 8 µM (≈ 2.53 µg/mL) | MIC (Mycobacterium kansasii [9]): 4 µM (≈ 1.27 µg/mL) | Safety index [10]: >39.5

NC(=S)c1cccc(CSc2nc3ccccc3o2)c1
CC50 (HeLa): 71.9 µM | MIC (Mycobacterium avium [17]): 62 µM (≈ 18.6 µg/mL) | MIC (Mycobacterium avium [18]): 62 µM (≈ 18.6 µg/mL) | MIC [12]: 8 µM (≈ 2.4 µg/mL) | MIC [13]: 16 µM (≈ 4.81 µg/mL) | MIC (Mycobacterium kansasii [14]): 32 µM (≈ 9.61 µg/mL) | MIC (Mycobacterium kansasii [15]): 32 µM (≈ 9.61 µg/mL) | MIC (Mycobacterium kansasii [19]): 32 µM (≈ 9.61 µg/mL) | MIC (Mycobacterium kansasii [20]): 32 µM (≈ 9.61 µg/mL) | MIC (Mycobacterium kansasii [16]): 8 µM (≈ 2.4 µg/mL) | MIC (Mycobacterium kansasii [9]): 8 µM (≈ 2.4 µg/mL) | Safety index [10]: 9

N#Cc1ccc(CSc2nc3ccccc3o2)cc1
MIC (Mycobacterium avium [1]): 62 µM (≈ 16.5 µg/mL) | MIC (Mycobacterium avium [2]): 62 µM (≈ 16.5 µg/mL) | MIC (Mycobacterium kansasii [3]): 32 µM (≈ 8.52 µg/mL) | MIC (Mycobacterium kansasii [4]): > 32 µM | MIC (Mycobacterium kansasii [11]): 16 µM (≈ 4.26 µg/mL) | MIC [12]: > 62 µM | MIC [13]: > 62 µM | MIC (Mycobacterium kansasii [7]): 32 µM (≈ 8.52 µg/mL) | MIC (Mycobacterium kansasii [8]): > 32 µM | MIC (Mycobacterium kansasii [9]): 32 µM (≈ 8.52 µg/mL)

N#Cc1ccc(CSc2nc3ccccc3s2)cc1
MIC (Mycobacterium avium [1]): 32 µM (≈ 9.04 µg/mL) | MIC (Mycobacterium avium [2]): > 32 µM | MIC (Mycobacterium kansasii [3]): 32 µM (≈ 9.04 µg/mL) | MIC (Mycobacterium kansasii [4]): 32 µM (≈ 9.04 µg/mL) | MIC (Mycobacterium kansasii [11]): 16 µM (≈ 4.52 µg/mL) | MIC [12]: 62 µM (≈ 17.5 µg/mL) | MIC [13]: 62 µM (≈ 17.5 µg/mL) | MIC (Mycobacterium kansasii [7]): 250 µM (≈ 70.6 µg/mL) | MIC (Mycobacterium kansasii [8]): > 500 µM | MIC (Mycobacterium kansasii [9]): 125 µM (≈ 35.3 µg/mL)
